Assay results of several laboratories.
Each line is one published result; the experiments were not run side by side.
P2RY14: P2Y purinoceptor 14 (P2RY14, Homo sapiens, UniProt Q15391)
Nuclear receptor subfamily 4 group A member 2: Nuclear receptor subfamily 4 group A member 2 (Homo sapiens, UniProt P43354)

Cc1cc(O)c(-c2ccc([C@@H](C)CN(C)C)cc2)c2c1[nH]c(=O)c1sccc12
inhibition (Eukaryotic elongation factor 2 kinase (EEF2K, Homo sapiens, UniProt O00418); enzyme activity, inhibitor; 0.1 µM): 9.25%

CCCCC(=O)Nc1ccc(-c2ccc3ncn(CCC)c(=O)c3c2)cn1
remaining binding (Tyrosine-protein kinase JAK3, JH1 (JAK3, Homo sapiens, UniProt P52333); binding, competition with immobilised ligand; 0.5 µM): 100%

C#Cc1cc(-c2cc(Nc3nc(N[C@@H](C)c4ccc(F)cn4)ncc3Cl)n[nH]2)ccc1C=O
inhibition (Ribosomal protein S6 kinase alpha-4 (RPS6KA4, Homo sapiens, UniProt O75676); enzyme activity, inhibitor; 0.2 µM): 8.79%

COc1ccc2oc(-c3ccc4nc(N)oc4c3)c/c(=N\c3ccccc3NC(=O)CCN)c2c1
remaining binding (Tyrosine-protein kinase JAK3 (JAK3, Homo sapiens, UniProt P52333); binding; 1 µM): 93%

CC(C)OC(=O)[C@H](Cc1c[nH]c2ccccc12)NC(=O)c1ccc2c(c1)OCO2
inhibition (P2RY14; cAMP, antagonist; HEK293; 0.1 µM): 10.7%

NC/C(=C\F)COc1cccc(Cn2c(=S)[nH]c(=O)c3[nH]cnc32)c1
remaining activity (Eosinophil peroxidase (Homo sapiens, UniProt P11678); enzyme activity, inhibitor; 15 µM): 41.3%

O=C(N[C@@H](Cc1c[nH]c2ccccc12)C(=O)O)c1cscn1
inhibition (P2RY14; cAMP, antagonist; HEK293; 0.1 µM): 60.5%

CCN(CC)Cc1cc(Nc2ccnc3cc(Cl)ccc23)ccc1O
ΔTm (Nuclear receptor subfamily 4 group A member 2; thermal stability, DSF; 100 µM): -0.09 °C

O=C(N[C@@H](Cc1c[nH]c2ccccc12)C(=O)O)C1c2ccccc2Oc2ccccc21
inhibition (P2RY14; cAMP, antagonist; HEK293; 0.1 µM): 18.9%

C1=C/COCc2cc(ccc2OCCN2CCCC2)Nc2nccc(n2)-c2cccc(c2)COC/1
remaining binding (Mitogen-activated protein kinase kinase kinase 1 (MAP3K1, Homo sapiens, UniProt Q13233); binding; 0.1 µM): 100%

CC(C)OC(=O)[C@H](Cc1c[nH]c2ccccc12)NC(=O)COc1ccccc1
inhibition (P2RY14; cAMP, antagonist; HEK293; 0.1 µM): 79.3%

Cc1onc(-c2ccccc2)c1-c1ccc(S(N)(=O)=O)cc1
ΔTm (Nuclear receptor subfamily 4 group A member 2; thermal stability, DSF; 100 µM): -1 °C
